Data from ChEMBL document CHEMBL4396948, “Structure based design of macrocyclic factor XIa inhibitors: Discovery of cyclic P1 linker moieties with improved oral bioavailability” (Bioorg Med Chem Lett, 2019).

Columns and labels:
[1] = Half life in rat liver microsomes; assay type: ADME, Microsome
[2] = Half life in rat at 0.79 mg/kg, iv or 1.58 mg/kg, po; assay type: ADME, organism-based; details: in vivo
Summary of the method: (§1)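 Rat PK after iv and po dosing; both routes given in vehicle 70% PG, 20% water, 10% ethanol; compounds dosed either in cassette or discrete format.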

[3] = AUC in rat; assay type: ADME; details: in vivo; summary of the method: as §1
[4] = Half life in human liver microsomes; assay type: ADME, Microsome
[5] = Volume of distribution at steady state in rat at 0.79 mg/kg, iv or 1.58 mg/kg, po; assay type: ADME, organism-based; details: in vivo, read-out: Vdss; summary of the method: as §1
[6] = Oral bioavailability in rat at 1.58 mg/kg; assay type: ADME, organism-based; details: in vivo; summary of the method: as §1
[7] = Permeability from basolateral to apical side in human Caco2 cells; assay type: ADME, cell-based; details: Caco-2, read-out: permeability
[8] = Permeability from apical to basolateral side in human Caco2 cells; assay type: ADME, cell-based; details: Caco-2, read-out: permeability
[9] = Clearance in rat at 0.79 mg/kg, iv or 1.58 mg/kg, po; assay type: ADME, organism-based; details: in vivo; summary of the method: as §1
[10] = Volume of distribution at steady state in rat at 0.63 mg/kg, iv or 1.27 mg/kg, po; assay type: ADME, organism-based; details: in vivo, read-out: Vdss; summary of the method: as §1
[11] = Oral bioavailability in rat at 1.27 mg/kg; assay type: ADME, organism-based; details: in vivo; summary of the method: as §1
[12] = target: Tissue-type plasminogen activator (Homo sapiens, UniProt P00750); assay: Inhibition of human TPA
[13] = target: T1, Coagulation factor XII (Homo sapiens, UniProt P00748); assay: Inhibition of activated human coagulation factor 12
T1 sequence (P00748 whole entry): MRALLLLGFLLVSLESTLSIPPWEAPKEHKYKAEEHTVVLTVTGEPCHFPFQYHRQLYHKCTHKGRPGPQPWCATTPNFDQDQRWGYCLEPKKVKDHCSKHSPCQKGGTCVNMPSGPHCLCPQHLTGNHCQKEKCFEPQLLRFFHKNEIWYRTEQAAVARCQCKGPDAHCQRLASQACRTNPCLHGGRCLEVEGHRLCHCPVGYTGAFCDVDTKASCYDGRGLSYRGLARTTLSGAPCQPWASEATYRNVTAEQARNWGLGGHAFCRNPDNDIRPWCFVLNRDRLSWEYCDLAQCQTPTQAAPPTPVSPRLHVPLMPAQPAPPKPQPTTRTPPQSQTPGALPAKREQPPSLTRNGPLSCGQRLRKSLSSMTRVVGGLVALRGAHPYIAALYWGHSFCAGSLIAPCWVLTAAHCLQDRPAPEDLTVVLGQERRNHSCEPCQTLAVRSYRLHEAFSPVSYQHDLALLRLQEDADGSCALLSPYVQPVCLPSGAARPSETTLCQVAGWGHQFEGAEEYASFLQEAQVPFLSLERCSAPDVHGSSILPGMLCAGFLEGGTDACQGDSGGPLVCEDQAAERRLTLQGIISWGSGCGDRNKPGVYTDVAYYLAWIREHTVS

[14] = target: Vitamin K-dependent protein C (Homo sapiens, UniProt P04070); assay: Inhibition of human activated protein C
[15] = target: Coagulation factor X (Homo sapiens, UniProt P00742); assay: Inhibition of activated human coagulation factor 10
[16] = Half life in rat at 0.63 mg/kg, iv or 1.27 mg/kg, po; assay type: ADME, organism-based; details: in vivo
Summary of the method: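 Rat pharmacokinetics with iv and oral dosing; the vehicle for both routes was 70% PG, 20% water and 10% ethanol. Half-life was derived from the plasma profile.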

[17] = target: Prothrombin (Homo sapiens, UniProt P00734); assay: Inhibition of human thrombin
[18] = target: T2, Coagulation factor VII (Homo sapiens, UniProt P08709); assay: Inhibition of activated human coagulation factor 7
T2 sequence (P08709 whole entry): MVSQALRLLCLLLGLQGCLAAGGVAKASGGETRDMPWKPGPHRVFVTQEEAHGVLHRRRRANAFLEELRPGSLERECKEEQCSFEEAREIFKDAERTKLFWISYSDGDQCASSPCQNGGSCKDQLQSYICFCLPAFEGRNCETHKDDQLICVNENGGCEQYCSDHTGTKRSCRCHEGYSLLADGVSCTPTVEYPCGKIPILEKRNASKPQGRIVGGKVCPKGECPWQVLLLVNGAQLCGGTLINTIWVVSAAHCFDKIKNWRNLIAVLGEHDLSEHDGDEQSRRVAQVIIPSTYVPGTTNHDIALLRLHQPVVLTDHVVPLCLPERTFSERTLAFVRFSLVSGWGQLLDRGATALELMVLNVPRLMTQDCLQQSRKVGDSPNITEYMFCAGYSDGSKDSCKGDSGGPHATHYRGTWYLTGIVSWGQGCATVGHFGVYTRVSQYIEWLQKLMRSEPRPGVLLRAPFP

[19] = target: Trypsin (Homo sapiens, UniProt P07477+P07478+P35030); assay: Inhibition of human trypsin; assay type: protein assay
[20] = target: Coagulation factor IX (Homo sapiens, UniProt P00740); assay: Inhibition of activated human coagulation factor 9
[21] = target: Plasminogen (Homo sapiens, UniProt P00747); assay: Inhibition of human plasmin
[22] = target: Urokinase-type plasminogen activator (Homo sapiens, UniProt P00749); assay: Inhibition of human urokinase
[23] = Clearance in rat at 0.63 mg/kg, iv or 1.27 mg/kg, po; assay type: ADME, organism-based; details: in vivo; summary of the method: as §1
[24] = target: Coagulation factor XI (Homo sapiens, UniProt P03951); assay: Inhibition of activated coagulation factor 11 (unknown origin) assessed as inhibitory constant
[25] = Oral bioavailability in rat at 1.04 mg/kg; assay type: ADME, organism-based; details: in vivo; summary of the method: as §1
[26] = Volume of distribution at steady state in rat at […], iv or 1.04 mg/kg, po; assay type: ADME, organism-based; details: in vivo, read-out: Vdss
[27] = Clearance in rat at […], iv or 1.04 mg/kg, po; assay type: ADME, organism-based; details: in vivo
[28] = Half life in rat at […], iv or 1.04 mg/kg, po; assay type: ADME, organism-based; details: in vivo
[29] = Clearance in rat at 0.68 mg/kg, iv or 1.36 mg/kg, po; assay type: ADME, organism-based; details: in vivo; summary of the method: as §1
[30] = Oral bioavailability in rat at 1.36 mg/kg; assay type: ADME, organism-based; details: in vivo; summary of the method: as §1
[31] = Half life in rat at 0.68 mg/kg, iv or 1.36 mg/kg, po; assay type: ADME, organism-based; details: in vivo; summary of the method: as §1
[32] = Volume of distribution at steady state in rat at 0.68 mg/kg, iv or 1.36 mg/kg, po; assay type: ADME, organism-based; details: in vivo, read-out: Vdss; summary of the method: as §1

Coagulation factor XI, sequence (P03951 19-387 limits assumed): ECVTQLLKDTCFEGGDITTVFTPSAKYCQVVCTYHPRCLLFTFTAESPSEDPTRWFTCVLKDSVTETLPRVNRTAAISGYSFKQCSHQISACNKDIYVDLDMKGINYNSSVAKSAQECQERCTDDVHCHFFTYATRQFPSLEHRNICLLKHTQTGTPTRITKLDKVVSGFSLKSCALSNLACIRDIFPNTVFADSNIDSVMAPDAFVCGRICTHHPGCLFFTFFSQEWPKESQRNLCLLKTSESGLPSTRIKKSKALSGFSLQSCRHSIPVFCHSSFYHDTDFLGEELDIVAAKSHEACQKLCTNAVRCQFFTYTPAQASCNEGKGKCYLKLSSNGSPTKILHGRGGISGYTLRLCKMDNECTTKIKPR
Coagulation factor XI, sequence (P03951 388-625 limits assumed): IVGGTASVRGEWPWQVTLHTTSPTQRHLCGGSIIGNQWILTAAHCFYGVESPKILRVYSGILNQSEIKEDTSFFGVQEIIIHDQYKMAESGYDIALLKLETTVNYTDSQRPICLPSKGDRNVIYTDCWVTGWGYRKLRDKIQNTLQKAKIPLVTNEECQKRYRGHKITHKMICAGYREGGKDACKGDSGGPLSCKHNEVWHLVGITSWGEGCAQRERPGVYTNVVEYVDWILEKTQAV
Vitamin K-dependent protein C, sequence (P04070 43-197 limits assumed): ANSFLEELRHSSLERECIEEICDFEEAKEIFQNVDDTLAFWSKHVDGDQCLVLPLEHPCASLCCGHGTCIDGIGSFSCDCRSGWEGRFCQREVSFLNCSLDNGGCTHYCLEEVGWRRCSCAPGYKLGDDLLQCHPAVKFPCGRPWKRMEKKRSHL
Vitamin K-dependent protein C, sequence (P04070 212-461 limits assumed): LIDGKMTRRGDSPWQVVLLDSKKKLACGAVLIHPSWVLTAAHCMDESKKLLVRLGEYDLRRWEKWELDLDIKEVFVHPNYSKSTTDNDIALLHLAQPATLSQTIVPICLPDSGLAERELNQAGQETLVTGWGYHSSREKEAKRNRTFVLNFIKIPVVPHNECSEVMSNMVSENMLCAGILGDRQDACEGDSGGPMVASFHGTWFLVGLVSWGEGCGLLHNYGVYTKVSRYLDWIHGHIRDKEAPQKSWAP
Coagulation factor IX, sequence (P00740 47-191 limits assumed): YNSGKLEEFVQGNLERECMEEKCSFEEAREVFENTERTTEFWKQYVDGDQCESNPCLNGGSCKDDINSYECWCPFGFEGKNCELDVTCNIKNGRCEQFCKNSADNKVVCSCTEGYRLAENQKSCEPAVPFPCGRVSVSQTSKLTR
Coagulation factor IX, sequence (P00740 227-461 limits assumed): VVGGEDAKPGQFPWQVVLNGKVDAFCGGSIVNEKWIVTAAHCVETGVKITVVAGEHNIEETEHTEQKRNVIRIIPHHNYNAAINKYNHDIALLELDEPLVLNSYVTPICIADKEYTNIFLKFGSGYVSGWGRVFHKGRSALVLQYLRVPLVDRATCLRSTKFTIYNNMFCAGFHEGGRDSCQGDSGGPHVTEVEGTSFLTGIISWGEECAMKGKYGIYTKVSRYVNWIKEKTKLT
Plasminogen, sequence (P00747 97-580 limits assumed): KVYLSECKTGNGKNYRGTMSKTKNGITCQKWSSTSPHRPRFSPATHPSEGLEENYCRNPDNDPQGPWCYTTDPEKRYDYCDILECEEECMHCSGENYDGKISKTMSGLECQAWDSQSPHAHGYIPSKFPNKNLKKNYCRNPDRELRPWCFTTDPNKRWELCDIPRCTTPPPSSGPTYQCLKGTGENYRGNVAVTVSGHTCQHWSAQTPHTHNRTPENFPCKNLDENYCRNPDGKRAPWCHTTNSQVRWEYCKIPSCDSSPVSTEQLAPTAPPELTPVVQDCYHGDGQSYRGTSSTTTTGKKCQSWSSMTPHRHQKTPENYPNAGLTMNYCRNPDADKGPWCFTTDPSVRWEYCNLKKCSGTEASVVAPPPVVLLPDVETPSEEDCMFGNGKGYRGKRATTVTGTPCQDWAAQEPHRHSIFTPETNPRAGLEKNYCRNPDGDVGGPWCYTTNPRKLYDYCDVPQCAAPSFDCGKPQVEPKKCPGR
Plasminogen, sequence (P00747 581-810 limits assumed): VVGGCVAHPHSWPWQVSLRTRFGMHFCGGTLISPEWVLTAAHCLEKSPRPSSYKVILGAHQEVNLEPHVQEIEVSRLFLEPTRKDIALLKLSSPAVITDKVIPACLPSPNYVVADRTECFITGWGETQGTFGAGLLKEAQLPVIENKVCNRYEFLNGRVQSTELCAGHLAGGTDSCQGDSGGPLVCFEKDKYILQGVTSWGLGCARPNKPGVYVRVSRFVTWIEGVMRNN
Tissue-type plasminogen activator, sequence (P00750 whole entry): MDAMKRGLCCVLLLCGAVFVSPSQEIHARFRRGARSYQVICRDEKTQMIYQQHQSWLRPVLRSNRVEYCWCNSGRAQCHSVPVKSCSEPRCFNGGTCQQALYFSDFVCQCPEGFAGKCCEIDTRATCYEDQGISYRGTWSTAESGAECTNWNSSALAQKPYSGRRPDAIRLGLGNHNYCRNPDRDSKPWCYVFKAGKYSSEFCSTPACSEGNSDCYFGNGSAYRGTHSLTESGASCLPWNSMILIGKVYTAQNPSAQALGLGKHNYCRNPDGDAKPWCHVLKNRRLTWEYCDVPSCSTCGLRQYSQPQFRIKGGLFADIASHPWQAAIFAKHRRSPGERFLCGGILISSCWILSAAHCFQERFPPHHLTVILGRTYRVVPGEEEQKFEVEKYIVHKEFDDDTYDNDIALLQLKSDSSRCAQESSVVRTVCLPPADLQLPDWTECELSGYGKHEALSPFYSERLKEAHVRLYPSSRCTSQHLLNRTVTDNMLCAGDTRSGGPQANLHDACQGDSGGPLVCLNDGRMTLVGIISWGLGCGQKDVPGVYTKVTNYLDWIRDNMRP
Coagulation factor X, sequence (P00742 41-179 limits assumed): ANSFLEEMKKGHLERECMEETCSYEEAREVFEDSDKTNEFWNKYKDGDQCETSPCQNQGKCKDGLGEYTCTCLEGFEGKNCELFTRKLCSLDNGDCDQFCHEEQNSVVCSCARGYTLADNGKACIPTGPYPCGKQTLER
Coagulation factor X, sequence (P00742 235-488 limits assumed): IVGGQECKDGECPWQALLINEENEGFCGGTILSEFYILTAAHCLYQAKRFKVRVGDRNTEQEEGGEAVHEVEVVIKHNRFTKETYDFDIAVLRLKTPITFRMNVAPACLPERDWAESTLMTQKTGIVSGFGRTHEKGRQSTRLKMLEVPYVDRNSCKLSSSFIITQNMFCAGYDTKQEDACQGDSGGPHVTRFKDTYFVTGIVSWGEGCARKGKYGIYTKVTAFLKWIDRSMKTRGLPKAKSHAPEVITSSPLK

SMILES: COC(=O)Nc1ccc2c(c1)NC(=O)CC/C=C/C[C@H](NC(=O)/C=C/c1cc(Cl)ccc1-n1cnnn1)c1nc-2c[nH]1
- half-life [1]: 39 min
- half-life [2]: 42 min
- AUC [3]: 0.011 µM·h
- half-life [4]: 41 min
- Vd [5]: 0.7 L/kg
- bioavailability [6]: 0.8%
- Papp B→A [7]: 5.8 ×10⁻⁶ cm/s
- Papp A→B [8]: < 1.5 ×10⁻⁶ cm/s
- clearance [9]: 28 mL/min/kg

SMILES: COC(=O)Nc1ccc2c(c1)NC(=O)CC/C=C/C[C@H](N1CC[C@H](c3cccc(Cl)c3)CC1=O)c1nc-2c[nH]1
- half-life [1]: 5 min
- Vd [10]: 4.6 L/kg
- AUC [3]: 0.031 µM·h
- bioavailability [11]: 15%
- half-life [4]: 6 min
- Ki [12]: > 6.15 µM
- Ki [13]: > 3.05 µM
- Ki [14]: > 7.16 µM
- Ki [15]: > 9 µM
- half-life [16]: 30 min
- Ki [17]: > 13.3 µM
- Ki [18]: 4.85 µM
- Ki [19]: > 6.26 µM
- Ki [20]: > 27.1 µM
- Ki [21]: > 15.2 µM
- Papp B→A [7]: 30.9 ×10⁻⁶ cm/s
- Papp A→B [8]: 4.6 ×10⁻⁶ cm/s
- Ki [22]: > 15.1 µM
- clearance [23]: 188 mL/min/kg

SMILES: COC(=O)Nc1ccc(-c2nc([C@H](Cc3ccccc3)NC(=O)CCc3cccc(Cl)c3)[nH]c2Cl)cc1
- Ki [24]: 0.871 µM

SMILES: COC(=O)Nc1ccc(-c2nc([C@H](Cc3ccccc3)N(C)C(=O)/C=C/c3cc(Cl)ccc3-n3cnnn3)[nH]c2Cl)cc1
- Ki [24]: 0.189 µM

SMILES: COC(=O)Nc1ccc2c(c1)NC(=O)CC/C=C/C[C@H](N1CCC(c3c(F)ccc(Cl)c3F)NC1=O)c1nc-2c[nH]1 (some centres not stated)
- half-life [1]: 26 min
- half-life [4]: 41 min

SMILES: COC(=O)Nc1ccc2c(c1)NC(=O)CC/C=C/C[C@H](NC(=O)/C=C/c1cccc(Cl)c1)c1nc-2c[nH]1
- half-life [1]: 45 min
- AUC [3]: 0.027 µM·h
- bioavailability [25]: 2%
- half-life [4]: 32 min
- Vd [26]: 3.2 L/kg
- clearance [27]: 44 mL/min/kg
- Papp B→A [7]: 32.4 ×10⁻⁶ cm/s
- Papp A→B [8]: < 1.5 ×10⁻⁶ cm/s
- half-life [28]: 84 min

SMILES: COC(=O)Nc1ccc(-c2c[nH]c([C@@H]3[C@@H](c4ccccc4)CCN3C(=O)/C=C/c3cc(Cl)ccc3-n3cnnn3)n2)cc1
- Ki [24]: 0.372 µM

SMILES: COC(=O)Nc1ccc2c(c1)NC(=O)CC/C=C/C[C@H](N1CC[C@H](c3c(F)ccc(Cl)c3F)CC1=O)c1nc-2c[nH]1
- half-life [1]: 7 min
- half-life [4]: 9 min

SMILES: COC(=O)Nc1ccc2c(c1)NC(=O)CC/C=C/C[C@H](N1CCC(c3cccc(Cl)c3)NC1=O)c1nc-2c[nH]1 (some centres not stated)
- half-life [1]: 18 min
- half-life [4]: 35 min

SMILES: COC(=O)Nc1ccc(-c2cn3c(n2)C(Cc2ccccc2)N(C(=O)/C=C/c2cc(Cl)ccc2-n2cnnn2)CCC3)cc1 (configuration not stated)
- Ki [24]: > 13.3 µM

SMILES: COC(=O)Nc1ccc2c(c1)NC(=O)CC/C=C/C[C@H](N1CC[C@H](c3cccc(Cl)c3)OC1=O)c1nc-2c(Cl)[nH]1
- half-life [1]: 14 min
- half-life [4]: 11 min

SMILES: COC(=O)Nc1ccc2c(c1)NC(=O)CC/C=C/C[C@H](N1CC[C@H](c3c(F)ccc(Cl)c3F)OC1=O)c1nc-2c(Cl)[nH]1
- half-life [1]: 22 min
- half-life [4]: 9 min

SMILES: COC(=O)Nc1ccc2c(c1)NC(=O)CC/C=C/C[C@H](N1CC[C@H](c3cc(Cl)ccc3F)OC1=O)c1nc-2c(Cl)[nH]1
- half-life [1]: 18 min
- half-life [4]: 5 min

SMILES: COC(=O)Nc1ccc2c(c1)NC(=O)CC/C=C/C[C@H](N1CC[C@H](c3cccc(Cl)c3)OC1=O)c1nc-2c[nH]1
- AUC [3]: 0.523 µM·h
- clearance [29]: 40 mL/min/kg
- bioavailability [30]: 59%
- half-life [31]: 48 min
- Vd [32]: 1.3 L/kg

SMILES: COC(=O)Nc1ccc(-c2nc([C@H](Cc3ccccc3)NC(=O)NCc3cccc(Cl)c3)[nH]c2Cl)cc1
- Ki [24]: 0.422 µM

SMILES: COC(=O)Nc1ccc(-c2nc([C@H](Cc3ccccc3)N3CCC(c4cccc(Cl)c4)NC3=O)[nH]c2Cl)cc1 (some centres not stated)
- Ki [24]: 0.175 µM

SMILES: COC(=O)Nc1ccc2c(c1)NC(=O)CC/C=C/C[C@H](N1CC[C@H](c3cc(Cl)ccc3C(F)(F)F)OC1=O)c1nc-2c(Cl)[nH]1
- half-life [1]: 49 min
- half-life [4]: 18 min

SMILES: COC(=O)Nc1ccc2c(c1)NC(=O)CC/C=C/C[C@H](N1CC[C@H](c3c(F)ccc(Cl)c3F)OC1=O)c1nc-2c[nH]1
- half-life [1]: 15 min
- half-life [4]: 8 min

SMILES: COC(=O)Nc1ccc2c(c1)NC(=O)CC/C=C/C[C@H](N1CCN(c3cccc(Cl)c3)CC1=O)c1nc-2c[nH]1
- half-life [4]: 15 min

SMILES: [2H][C@]1(c2c(F)ccc(Cl)c2F)CCN([C@H]2C/C=C/CCC(=O)Nc3cc(NC(=O)OC)ccc3-c3nc2[nH]c3Cl)C(=O)O1
- half-life [1]: 31 min
- half-life [4]: 16 min
